Calls of active or inactive are those of the source.
Tests used:
[1] = test system: Prescottella equi; test: Antibacterial activity against Rhodococcus equi ATCC 6939T selected on 2 ug/ml of compound treated culture by broth microdilution method; format: functional; details: Rhodococcus (subgen. Prescottella) equi
How it was run: (§1)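 Mutants were selected by plating at least 1 × 10^10 cells, grown 48 h at 35°C in brain heart infusion broth, on ciprofloxacin-containing Columbia blood agar base for 4 days at 35°C. Each was confirmed by two passages at the selecting concentration and one drug-free passage. MIC was then read by broth microdilution in cation-supplemented Mueller-Hinton broth per CLSI M24-A. Each experiment was done twice.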

[2] = test system: Prescottella equi; test: Antibacterial activity against Rhodococcus equi W5234 selected on 2 ug/ml of compound treated culture by broth microdilution method; format: functional; details: Rhodococcus (subgen. Prescottella) equi; how it was run: as §1
[3] = test system: Prescottella equi; test: Antibacterial activity against Rhodococcus equi ATCC 6939T harboring GyrA Asp87Gly mutation selected on 8 ug/ml of compound treated culture by broth microdilution method; format: functional; details: Rhodococcus (subgen. Prescottella) equi; how it was run: as §1
[4] = test system: Prescottella equi; test: Antibacterial activity against Rhodococcus equi W5234 harboring GyrA Ser83Arg mutation selected on 8 ug/ml of compound treated culture by broth microdilution method; format: functional; details: Rhodococcus (subgen. Prescottella) equi; how it was run: as §1
[5] = test system: Prescottella equi; test: Antibacterial activity against Rhodococcus equi ATCC 6939T harboring GyrB Asn464Asp mutation selected on 1 ug/ml of compound treated culture by broth microdilution method; format: functional, organism-based; how it was run: as §1
[6] = test system: Prescottella equi; test: Antibacterial activity against Rhodococcus equi W5234 harboring GyrA Asp87Asn mutation selected on 6 ug/ml of compound treated culture by broth microdilution method; format: functional, organism-based; how it was run: as §1
[7] = test system: Prescottella equi; test: Antibacterial activity against Rhodococcus equi W5234 selected on 4 ug/ml of compound treated culture by broth microdilution method; format: functional; details: Rhodococcus (subgen. Prescottella) equi; how it was run: as §1
[8] = test system: Prescottella equi; test: Antibacterial activity against Rhodococcus equi ATCC 6939T harboring GyrA Asp87Tyr mutation selected on 4 ug/ml of compound treated culture by broth microdilution method; format: functional, organism-based; how it was run: as §1
[9] = test system: Prescottella equi; test: Antibacterial activity against Rhodococcus equi ATCC 6939T harboring GyrA Ser83Ile mutation selected on 8 ug/ml of compound treated culture by broth microdilution method; format: functional; details: Rhodococcus (subgen. Prescottella) equi; how it was run: as §1
[10] = test system: Prescottella equi; test: Antibacterial activity against Rhodococcus equi ATCC 6939T harboring GyrA Ser83Arg mutation selected on 16 ug/ml of compound treated culture by broth microdilution method; format: functional; details: Rhodococcus (subgen. Prescottella) equi; how it was run: as §1
[11] = test system: Prescottella equi; test: Antibacterial activity against Rhodococcus equi ATCC 6939T harboring GyrA Asp87Asn mutation selected on 6 ug/ml of compound treated culture by broth microdilution method; format: functional; details: Rhodococcus (subgen. Prescottella) equi; how it was run: as §1
[12] = test system: Prescottella equi; test: Antibacterial activity against Rhodococcus equi W5234 harboring GyrA Ser83Arg mutation selected on 16 ug/ml of compound treated culture by broth microdilution method; format: functional; details: Rhodococcus (subgen. Prescottella) equi; how it was run: as §1
[13] = test system: Prescottella equi; test: Antibacterial activity against Rhodococcus equi W5234 harboring GyrA Ser83Ile mutation selected on 12 ug/ml of compound treated culture by broth microdilution method; format: functional; details: Rhodococcus (subgen. Prescottella) equi; how it was run: as §1
[14] = test system: Prescottella equi; test: Antibacterial activity against Rhodococcus equi W5234 harboring GyrA Ser83Arg mutation selected on 4 ug/ml of compound treated culture by broth microdilution method; format: functional; details: Rhodococcus (subgen. Prescottella) equi; how it was run: as §1
[15] = test system: Prescottella equi; test: Antibacterial activity against Rhodococcus equi W5234 harboring GyrA Asp87Tyr mutation selected on 4 ug/ml of compound treated culture by broth microdilution method; format: functional; details: Rhodococcus (subgen. Prescottella) equi; how it was run: as §1
[16] = test system: Prescottella equi; test: Antibacterial activity against Rhodococcus equi ATCC 6939T selected on 8 ug/ml of compound treated culture by broth microdilution method; format: functional, organism-based; how it was run: as §1
[17] = test system: Prescottella equi; test: Antibacterial activity against Rhodococcus equi W5234 harboring GyrA Asp87Asn mutation selected on 4 ug/ml of compound treated culture by broth microdilution method; format: functional; details: Rhodococcus (subgen. Prescottella) equi; how it was run: as §1
[18] = test system: Prescottella equi; test: Antibacterial activity against Rhodococcus equi ATCC 6939T harboring GyrA Asp87Gly mutation selected on 4 ug/ml of compound treated culture by broth microdilution method; format: functional; details: Rhodococcus (subgen. Prescottella) equi; how it was run: as §1
[19] = test system: Prescottella equi; test: Antibacterial activity against Rhodococcus equi ATCC 6939T harboring GyrA Asp87Asn mutation selected on 8 ug/ml of compound treated culture by broth microdilution method; format: functional; details: Rhodococcus (subgen. Prescottella) equi; how it was run: as §1
[20] = test system: Prescottella equi; test: Antibacterial activity against Rhodococcus equi W5234 harboring GyrA Ser83Ile mutation selected on 4 ug/ml of compound treated culture by broth microdilution method; format: functional; details: Rhodococcus (subgen. Prescottella) equi; how it was run: as §1
[21] = test system: Prescottella equi; test: Antibacterial activity against Rhodococcus equi ATCC 6939T harboring GyrA Ser83Arg mutation selected on 6 ug/ml of compound treated culture by broth microdilution method; format: functional, organism-based; how it was run: as §1
[22] = test system: Prescottella equi; test: Antibacterial activity against Rhodococcus equi ATCC 6939T harboring GyrA Asp87His mutation selected on 6 ug/ml of compound treated culture by broth microdilution method; format: functional; details: Rhodococcus (subgen. Prescottella) equi; how it was run: as §1
[23] = test system: Prescottella equi; test: Antibacterial activity against Rhodococcus equi W5234 harboring GyrA Gly81Cys mutation selected on 4 ug/ml of compound treated culture by broth microdilution method; format: functional, organism-based; how it was run: as §1
[24] = test system: Prescottella equi; test: Antibacterial activity against Rhodococcus equi W5234 selected on 1 ug/ml of compound treated culture by broth microdilution method; format: functional; details: Rhodococcus (subgen. Prescottella) equi; how it was run: as §1
[25] = test system: Prescottella equi; test: Antibacterial activity against Rhodococcus equi ATCC 6939T harboring GyrA Ser83Ile mutation selected on 4 ug/ml of compound treated culture by broth microdilution method; format: functional, organism-based; how it was run: as §1

Measured: MIC

O=C(O)c1cn(C2CC2)c2cc(N3CCNCC3)c(F)cc2c1=O [CIPROFLOXACIN]
32 µg/mL: [4] | [9] | [10] | [14] | [19] | [20]
16 µg/mL: [3] | [11] | [17] | [22]
2 µg/mL: [1] | [2] | [24]
8 µg/mL: [7] | [15] | [18]
64 µg/mL: [12] | [13]
inactive: all other assays above

— ChEMBL document CHEMBL1275251, “Mutant selection window and characterization of allelic diversity for ciprofloxacin-resistant mutants of Rhodococcus equi” (Antimicrob Agents Chemother, 2010)
